This is an account of results in ChEMBL document CHEMBL1955813, “Synthesis of new troglitazone derivatives: anti-proliferative activity in breast cancer cell lines and preliminary toxicological study” (Eur J Med Chem, 2012).

In general, Cmax refers to the peak of the concentration-time curve. The term IC50 denotes the point on the concentration scale where inhibition reaches its midpoint. Read a low IC50 as higher potency. As a reminder, the Kp is tissue or fluid exposure divided by exposure in the circulation.

The structures appear in SMILES notation.

Tested on in one data set: not listed separately
Nature of the data set: Cmax in human at 600 mg/day. In kind it is ADME, organism-based. Further details: dose 600 mg/day. To be noted: plasma.
For `Cc1c(C)c2c(c(C)c1O)CCC(C)(COc1ccc(CC3SC(=O)NC3=O)cc1)O2` (stereo not drawn) [TROGLITAZONE], the Cmax was determined as 6.3 µM.

The test system of another data set is MDA-MB-231. Nature of the data set: Antiproliferative activity hormone-independent human MDA-MB-231 cells after 24 hrs by luminescent cell viability assay. In kind it is functional, cell-based. To be noted: MDA-MB-231, 24 h. An outline of the steps:
(§1)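 Seeded at 8.10⁴ cells/well; after 24 h attachment, medium switched to 1% FCS with 2 mM L-glutamine and compounds added. MCF-7 grown in phenol red DMEM, MDA-MB-231 in L-15 (both 10% FCS, 37 °C). Exposure 24 h; controls 0.1% DMSO. Cells washed, trypsinized, quantified by CellTiter-Glo luminescence. Triplicate; IC50 = concentration halving viable cell number.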
`Cc1c(C)c2c(c(C)c1OC(=O)CCCCCCCNC(=O)CCCC[C@@H]1SC[C@@H]3NC(=O)N[C@@H]31)CCC(C)(COc1ccc(/C=C3\SC(=O)NC3=O)cc1)O2` (stereo partly drawn) gave an IC50 of 3.7 µM.

Consider `Cc1c(C)c2c(c(C)c1OC(=O)CCCC[C@@H]1SC[C@@H]3NC(=O)N[C@@H]31)CCC(C)(COc1ccc(/C=C3\SC(=O)NC3=O)cc1)O2` (mixture of isomers), for which the IC50 amounted to 3.5 µM.

With `Cc1c(C)c2c(c(C)c1OC(=O)CCCC[C@@H]1SC[C@@H]3NC(=O)N[C@@H]31)CCC(C)(COc1ccc(CC3SC(=O)NC3=O)cc1)O2` (mixture of isomers), the IC50 is 6.5 µM.

Molecule `Cc1c(C)c2c(c(C)c1OC(=O)OC(C)(C)C)CCC(C)(COc1ccc(/C=C3\SC(=O)NC3=O)cc1)O2` (racemic) registered an IC50 of 3.3 µM.

Turning to `Cc1cc(C)c2c(c1C)OC(C)(COc1ccc(/C=C3\SC(=O)NC3=O)cc1)CC2` (racemic), the IC50 was determined as 10.8 µM.

With `Cc1c(C)c2c(c(C)c1OC(=O)CCCCCCCNC(=O)OC(C)(C)C)CCC(C)(COc1ccc(/C=C3\SC(=O)NC3=O)cc1)O2` (racemic), the IC50 worked out at 3.2 µM.

`Cc1c(C)c2c(c(C)c1OC(=O)CCCCCCCN)CCC(C)(COc1ccc(/C=C3\SC(=O)NC3=O)cc1)O2` (racemic) yielded an IC50 of 5 µM.

As to `CC(=O)NCCNC(=O)CCC(=O)Oc1c(C)c(C)c2c(c1C)CCC(C)(COc1ccc(/C=C3\SC(=O)NC3=O)cc1)O2` (racemic), the IC50 was greater than 25 µM.

With `Cc1c(C)c2c(c(C)c1OC(=O)OC(C)(C)C)CCC(C)(COc1ccc(CC3SC(=O)NC3=O)cc1)O2` (racemic), the half-inhibitory concentration (IC50) came out at 3.8 µM.

The molecule `Cc1cc(C)c2c(c1C)OC(C)(COc1ccc(CC3SC(=O)NC3=O)cc1)CC2` (racemic) displayed an IC50 of 12.3 µM.

Take `Cc1c(C)c2c(c(C)c1OC(=O)CCC(=O)O)CCC(C)(COc1ccc(CC3SC(=O)NC3=O)cc1)O2` (racemic): the IC50 was greater than 25 µM.

In the case of `Cc1c(C)c2c(c(C)c1O)CCC(C)(COc1ccc(/C=C3\SC(=O)NC3=O)cc1)O2` (racemic), it took 16.6 µM to reach half-maximal inhibition (IC50).

The molecule `Cc1c(C)c2c(c(C)c1OC(=O)CCC(=O)O)CCC(C)(COc1ccc(/C=C3\SC(=O)NC3=O)cc1)O2` (racemic) yielded an IC50 greater than 25 µM.

`Cc1c(C)c2c(c(C)c1O)CCC(C)(COc1ccc(CC3SC(=O)NC3=O)cc1)O2` (stereo not drawn) [TROGLITAZONE] had an IC50 of 15.7 µM.

Tested on in the next data set: not listed separately
Nature of the data set: Ratio of drug level in liver to plasma in rat. In kind it is ADME, tissue-based. As to conditions: liver and plasma.
Take `Cc1c(C)c2c(c(C)c1O)CCC(C)(COc1ccc(CC3SC(=O)NC3=O)cc1)O2` (stereo not drawn) [TROGLITAZONE]: the Kp came to 10.

The subject of another data set is MCF7. The data set is described as follows: Antiproliferative activity hormone-dependent human MCF7 cells after 24 hrs by luminescent cell viability assay. It counts as functional, cell-based. As to conditions: MCF7, 24 h. An outline of the steps:
as §1
`Cc1c(C)c2c(c(C)c1OC(=O)CCCCCCCNC(=O)CCCC[C@@H]1SC[C@@H]3NC(=O)N[C@@H]31)CCC(C)(COc1ccc(/C=C3\SC(=O)NC3=O)cc1)O2` (stereo partly drawn) returned an IC50 of 26 µM.

For the molecule `Cc1c(C)c2c(c(C)c1OC(=O)CCCC[C@@H]1SC[C@@H]3NC(=O)N[C@@H]31)CCC(C)(COc1ccc(/C=C3\SC(=O)NC3=O)cc1)O2` (mixture of isomers), the IC50 is 11.2 µM.

As to `Cc1c(C)c2c(c(C)c1OC(=O)CCCC[C@@H]1SC[C@@H]3NC(=O)N[C@@H]31)CCC(C)(COc1ccc(CC3SC(=O)NC3=O)cc1)O2` (mixture of isomers), inhibition was half-maximal at 15.9 µM (IC50).

`Cc1c(C)c2c(c(C)c1OC(=O)OC(C)(C)C)CCC(C)(COc1ccc(/C=C3\SC(=O)NC3=O)cc1)O2` (racemic) yielded an IC50 of 7.7 µM.

`Cc1cc(C)c2c(c1C)OC(C)(COc1ccc(/C=C3\SC(=O)NC3=O)cc1)CC2` (racemic) showed an IC50 of 12.5 µM.

In turn, `Cc1c(C)c2c(c(C)c1OC(=O)CCCCCCCNC(=O)OC(C)(C)C)CCC(C)(COc1ccc(/C=C3\SC(=O)NC3=O)cc1)O2` (racemic) registered a half-maximal inhibitory concentration (IC50) of 13 µM.

In turn, `Cc1c(C)c2c(c(C)c1OC(=O)CCCCCCCN)CCC(C)(COc1ccc(/C=C3\SC(=O)NC3=O)cc1)O2` (racemic) returned an IC50 of 3.2 µM.

For `CC(=O)NCCNC(=O)CCC(=O)Oc1c(C)c(C)c2c(c1C)CCC(C)(COc1ccc(/C=C3\SC(=O)NC3=O)cc1)O2` (racemic), the IC50 was greater than 50 µM.

Molecule `Cc1c(C)c2c(c(C)c1OC(=O)OC(C)(C)C)CCC(C)(COc1ccc(CC3SC(=O)NC3=O)cc1)O2` (racemic) had a concentration for half-maximal inhibition (IC50) of 11.2 µM.

Consider `Cc1cc(C)c2c(c1C)OC(C)(COc1ccc(CC3SC(=O)NC3=O)cc1)CC2` (racemic), for which the IC50 was 20 µM.

On to `Cc1c(C)c2c(c(C)c1OC(=O)CCC(=O)O)CCC(C)(COc1ccc(CC3SC(=O)NC3=O)cc1)O2` (racemic), for which the IC50 was greater than 50 µM.

Regarding `Cc1c(C)c2c(c(C)c1O)CCC(C)(COc1ccc(/C=C3\SC(=O)NC3=O)cc1)O2` (racemic), half-maximal inhibition (IC50) required 29.7 µM.

For the molecule `Cc1c(C)c2c(c(C)c1OC(=O)CCC(=O)O)CCC(C)(COc1ccc(/C=C3\SC(=O)NC3=O)cc1)O2` (racemic), the IC50 was greater than 50 µM.

Take `Cc1c(C)c2c(c(C)c1O)CCC(C)(COc1ccc(CC3SC(=O)NC3=O)cc1)O2` (stereo not drawn) [TROGLITAZONE]: the IC50 turned out to be 35.4 µM.

The test system of the next data set is Hepatocyte. The data set is described as follows: Cytotoxicity against human hepatocytes assessed as cell viability up to 50 uM after 90 mins by MTT assay. In kind it is cell-based. As to conditions: 1.5 h. An outline of the steps: (§2)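 Cryopreserved primary human hepatocytes, 0.1 × 10⁶ cells/well in DMEM with gentamycin, insulin, 10 µM dexamethasone, 37 °C, 5% CO₂. Equilibrated 30 min with stirring at 900 rpm, then compound or DMSO (0.4%) added, 0.5–100 µM (7 levels), triplicate. After 90 min, MTT added for 30 min at 37 °C; formazan dissolved in DMSO, A595; viability as % of DMSO control.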
(Tetrazolium assays rely on reduction of a dye to a coloured formazan, in cell work by metabolically active cells.)
Take `Cc1cc(C)c2c(c1C)OC(C)(COc1ccc(/C=C3\SC(=O)NC3=O)cc1)CC2` (racemic): the Activity result is given as “Non-toxic”.

As to `Cc1c(C)c2c(c(C)c1OC(=O)CCCCCCCNC(=O)OC(C)(C)C)CCC(C)(COc1ccc(/C=C3\SC(=O)NC3=O)cc1)O2` (racemic), the Activity result is “Non-toxic”.

On to `Cc1c(C)c2c(c(C)c1O)CCC(C)(COc1ccc(/C=C3\SC(=O)NC3=O)cc1)O2` (racemic), for which the Activity entry was “Non-toxic”.

Consider `Cc1c(C)c2c(c(C)c1O)CCC(C)(COc1ccc(CC3SC(=O)NC3=O)cc1)O2` (stereo not drawn) [TROGLITAZONE], for which the Activity entry was “Non-toxic”.

Tested on in another data set: not listed separately
Nature of the data set: Cytotoxicity against human hepatocytes assessed as cell viability at 100 uM after 90 mins by MTT assay relative to control. In kind it is cell-based, Hepatocyte. To be noted: read-out: Activity. An outline of the steps:
as §2
In the case of `Cc1c(C)c2c(c(C)c1OC(=O)CCCCCCCNC(=O)CCCC[C@@H]1SC[C@@H]3NC(=O)N[C@@H]31)CCC(C)(COc1ccc(/C=C3\SC(=O)NC3=O)cc1)O2` (stereo partly drawn), the viability at 1.5 h, 100 µM stood at 61%.

For `Cc1c(C)c2c(c(C)c1OC(=O)CCCC[C@@H]1SC[C@@H]3NC(=O)N[C@@H]31)CCC(C)(COc1ccc(/C=C3\SC(=O)NC3=O)cc1)O2` (mixture of isomers), the viability at 1.5 h, 100 µM amounted to 66%.

On to `Cc1c(C)c2c(c(C)c1OC(=O)CCCC[C@@H]1SC[C@@H]3NC(=O)N[C@@H]31)CCC(C)(COc1ccc(CC3SC(=O)NC3=O)cc1)O2` (mixture of isomers), for which the viability at 1.5 h, 100 µM amounted to 50%.

As for `Cc1c(C)c2c(c(C)c1OC(=O)OC(C)(C)C)CCC(C)(COc1ccc(/C=C3\SC(=O)NC3=O)cc1)O2` (racemic), the viability at 1.5 h, 100 µM is 75%.

For the molecule `Cc1cc(C)c2c(c1C)OC(C)(COc1ccc(/C=C3\SC(=O)NC3=O)cc1)CC2` (racemic), the viability at 1.5 h, 100 µM came to 84%.

Consider `Cc1c(C)c2c(c(C)c1OC(=O)CCCCCCCNC(=O)OC(C)(C)C)CCC(C)(COc1ccc(/C=C3\SC(=O)NC3=O)cc1)O2` (racemic), for which the viability at 1.5 h, 100 µM was 79%.

With `Cc1c(C)c2c(c(C)c1OC(=O)CCCCCCCN)CCC(C)(COc1ccc(/C=C3\SC(=O)NC3=O)cc1)O2` (racemic), the viability at 1.5 h, 100 µM came out at 57%.

`CC(=O)NCCNC(=O)CCC(=O)Oc1c(C)c(C)c2c(c1C)CCC(C)(COc1ccc(/C=C3\SC(=O)NC3=O)cc1)O2` (racemic): the viability at 1.5 h, 100 µM came out at 75%.

Regarding `Cc1c(C)c2c(c(C)c1OC(=O)OC(C)(C)C)CCC(C)(COc1ccc(CC3SC(=O)NC3=O)cc1)O2` (racemic), the viability at 1.5 h, 100 µM was found to be 47%.

For `Cc1cc(C)c2c(c1C)OC(C)(COc1ccc(CC3SC(=O)NC3=O)cc1)CC2` (racemic), the viability at 1.5 h, 100 µM amounted to 66%.

Turning to `Cc1c(C)c2c(c(C)c1OC(=O)CCC(=O)O)CCC(C)(COc1ccc(CC3SC(=O)NC3=O)cc1)O2` (racemic), the viability at 1.5 h, 100 µM turned out to be 76%.

In the case of `Cc1c(C)c2c(c(C)c1O)CCC(C)(COc1ccc(/C=C3\SC(=O)NC3=O)cc1)O2` (racemic), the viability at 1.5 h, 100 µM stood at 63%.

As to `Cc1c(C)c2c(c(C)c1OC(=O)CCC(=O)O)CCC(C)(COc1ccc(/C=C3\SC(=O)NC3=O)cc1)O2` (racemic), the viability at 1.5 h, 100 µM turned out to be 54%.

As to `Cc1c(C)c2c(c(C)c1O)CCC(C)(COc1ccc(CC3SC(=O)NC3=O)cc1)O2` (stereo not drawn) [TROGLITAZONE], the viability at 1.5 h, 100 µM is 52%.
